Reference: ChEMBL document CHEMBL3352255, “Tailor-made fluorescent trilobolide to study its biological relevance” (J Med Chem, 2014)
Calls of active or inactive are those of the source. The rule behind the calls is not given here.

What was measured:
[1] = Cellular uptake in mitochondria of human PC3 cells at 1 uM after 10 to 40 mins by fluorescence microscopy; assay type: ADME; settings: pc-3, 1 µM
Outline: (§1)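 Live cells were treated with 1 μM Bodipy conjugates for at least 40 min and then co-stained with MitoTracker Red FM (100 nM, 10 min). Imaging by fluorescence microscopy assessed colocalisation with the green signal and the state of the mitochondrial network.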

PC-3 [2] = experiment: Induction of mitochondria fragmentation in human PC3 cells at 1 uM after 10 to 40 mins by fluorescence microscopy; assay type: functional, cell-based; outline: as §1
[3] = Cytotoxicity against human PC3 cells after 24 hrs by WST-1 assay; assay type: functional, cell-based; settings: PC-3, 24 h
Outline: (§2)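 Dark cytotoxicity (no light exposure) by WST-1 tetrazolium-to-formazan conversion reflecting metabolic activity; compounds tested at concentrations up to 50 μM for 24, 48 or 72 h; IC50 taken as concentration giving 50% inhibition of cell viability.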

[4] = Cytotoxicity against human PC3 cells after 48 hrs by WST-1 assay; assay type: functional, cell-based; settings: PC-3, 48 h; outline: as §2
[5] = Cytotoxicity against human PC3 cells after 72 hrs by WST-1 assay; assay type: functional, cell-based; settings: PC-3, 72 h; outline: as §2
C2C12 [6] = experiment: Cytotoxicity against mouse C2C12 cells after 24 hrs by WST-1 assay; assay type: functional, cell-based; settings: C2C12, 24 h; outline: as §2
C2C12 [7] = experiment: Cytotoxicity against mouse C2C12 cells after 48 hrs by WST-1 assay; assay type: functional, cell-based; settings: C2C12, 48 h; outline: as §2
C2C12 [8] = experiment: Cytotoxicity against mouse C2C12 cells after 72 hrs by WST-1 assay; assay type: functional, cell-based; settings: C2C12, 72 h; outline: as §2
U2OS [9] = experiment: Cytotoxicity against human U2OS cells after 24 hrs by WST-1 assay; assay type: functional, cell-based; outline: as §2
U2OS [10] = experiment: Cytotoxicity against human U2OS cells after 48 hrs by WST-1 assay; assay type: functional, cell-based; outline: as §2
U2OS [11] = experiment: Cytotoxicity against human U2OS cells after 72 hrs by WST-1 assay; assay type: functional, cell-based; outline: as §2
MCF7 [12] = experiment: Cytotoxicity against human MCF7 cells after 24 hrs by WST-1 assay; assay type: functional, cell-based; settings: MCF7, 24 h; outline: as §2
MCF7 [13] = experiment: Cytotoxicity against human MCF7 cells after 48 hrs by WST-1 assay; assay type: functional, cell-based; settings: MCF7, 48 h; outline: as §2
MCF7 [14] = experiment: Cytotoxicity against human MCF7 cells after 72 hrs by WST-1 assay; assay type: functional, cell-based; settings: MCF7, 72 h; outline: as §2
[15] = Cytotoxicity against human MIAPaCa2 cells after 24 hrs by WST-1 assay; assay type: functional, cell-based; settings: MIA PaCa-2, 24 h; outline: as §2
[16] = Cytotoxicity against human MIAPaCa2 cells after 48 hrs by WST-1 assay; assay type: functional, cell-based; settings: MIA PaCa-2, 48 h; outline: as §2
[17] = Cytotoxicity against human MIAPaCa2 cells after 72 hrs by WST-1 assay; assay type: functional, cell-based; settings: MIA PaCa-2, 72 h; outline: as §2
HT-29 = experiment: Cytotoxicity against human HT-29 cells after 24 hrs by WST-1 assay; assay type: functional, cell-based; settings: HT-29, 24 h; outline: as §2
Rattus norvegicus [18] = organism: Rattus norvegicus; experiment: Induction of LPS-induced NO production in rat peritoneal cells at 40 uM after 24 hrs using DAR-2 probe by fluorescence assay; assay type: functional, cell-based
Outline: (§3)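 Rat peritoneal cells were treated with conjugates at 0.01–100.0 μM for 24 h. NO production was compared with untreated cells. LPS (100 pg·mL−1) and trilobolide (0.1 μM) were included as references. Data are mean ± SEM of three independent experiments, n = 6.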

PC-3 [19] = experiment: Induction of LPS-induced NO production in human PC3 cells at 40 uM after 24 hrs using DAR-2 probe by fluorescence assay; assay type: functional, cell-based
Outline: (§4)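 NO in living cells (PC-3, LNCaP, MCF-7, U-2 OS) was imaged by fluorescence microscopy with the NO-specific red-emitting probe DAR-2 after compound stimulation.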

LNCaP [20] = experiment: Induction of LPS-induced NO production in human LNCAP cells at 40 uM after 24 hrs using DAR-2 probe by fluorescence assay; assay type: functional, cell-based; outline: as §4
MCF7 [21] = experiment: Induction of LPS-induced NO production in human MCF7 cells at 40 uM after 24 hrs using DAR-2 probe by fluorescence assay; assay type: functional, cell-based; outline: as §4
U2OS [22] = experiment: Induction of LPS-induced NO production in human U2OS cells at 40 uM after 24 hrs using DAR-2 probe by fluorescence assay; assay type: functional, cell-based; outline: as §4
Rattus norvegicus [23] = organism: Rattus norvegicus; experiment: Induction of LPS-induced NO production in rat peritoneal cells after 24 hrs using DAR-2 probe by fluorescence assay; assay type: functional, cell-based
Rattus norvegicus [24] = organism: Rattus norvegicus; experiment: Induction of LPS-induced NO production in rat peritoneal cells at 1 to 10 uM after 24 hrs using DAR-2 probe by fluorescence assay; assay type: functional, cell-based; outline: as §3
[25] = Cellular uptake in human PC3 cells at 1 uM after 20 mins by fluorescence microscopy; assay type: ADME, cell-based; settings: pc-3, 20 min
Outline: (§5)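 Uptake into living cells was followed by fluorescence microscopy at 10, 20 and 40 min and at 1, 3, 5 and 24 h. Green-emitting Bodipy conjugates were given at 1 μM. A Bodipy dye-only stain served as control for dye-driven localisation.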

LNCaP [26] = experiment: Cellular uptake in human LNCAP cells at 1 uM after 20 mins by fluorescence microscopy; assay type: ADME, cell-based; outline: as §5
HeLa = experiment: Cellular uptake in human HeLa cells at 1 uM after 20 mins by fluorescence microscopy; assay type: ADME, cell-based; outline: as §5
[27] = Cellular uptake in HEK293T cells at 1 uM after 20 mins by fluorescence microscopy; assay type: ADME, cell-based; settings: human, hek-293t; outline: as §5
U2OS [28] = experiment: Cellular uptake in human U2OS cells at 1 uM after 40 mins to 24 hrs by fluorescence microscopy; assay type: ADME, cell-based; outline: as §5
[29] = Cellular uptake in human MIAPaCa2 cells at 1 uM after 40 mins to 24 hrs by fluorescence microscopy; assay type: ADME, cell-based; settings: mia paca-2, 1 µM; outline: as §5
U2OS [30] = experiment: Cellular uptake in human U2OS cells at 1 uM after 10 to 20 mins by fluorescence microscopy; assay type: ADME, cell-based; outline: as §5
U2OS [31] = experiment: Cellular uptake in human U2OS cells at 1 uM after 45 to 60 mins by fluorescence microscopy; assay type: ADME, cell-based; outline: as §5
U2OS [32] = experiment: Cellular uptake in human U2OS cells at 2 uM after 0.5 to 24 hrs by fluorescence microscopy; assay type: ADME, cell-based
Outline: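 U-2 OS live cells were imaged by fluorescence microscopy across a range of conjugate concentrations and time points from 0.5 to 24 h. The intracellular signal plateau was then assessed.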

[33] = Cellular uptake in Endoplasmic reticulum of human U2OS cells at 1 uM after 1 hr by fluorescence microscopy; assay type: ADME, cell-based
Outline: (§6)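 Live-cell fluorescence microscopy of cells exposed to Bodipy-labelled conjugates at 1 μM for 1 h. ER was co-stained with ER-Tracker Blue-White DPX (100 nM, 20 min) to check colocalisation. A Bodipy dye-only stain served as control.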

[34] = Cellular uptake in Endoplasmic reticulum of human PC3 cells at 1 uM after 1 hr by fluorescence microscopy; assay type: ADME, cell-based; settings: pc-3, 1 h; outline: as §6
[35] = Cellular uptake in Endoplasmic reticulum of human HeLa cells at 1 uM after 1 hr by fluorescence microscopy; assay type: ADME, cell-based; outline: as §6
U2OS [36] = experiment: Induction of ER stress in Endoplasmic reticulum of human U2OS cells assessed as small vesicle formation from ER network at 1 uM after 3 to 5 hrs by fluorescence microscopy; assay type: functional, cell-based
Outline: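 U-2 OS live cells were incubated with conjugates at 1 μM for 1, 3 and 5 h. Fluorescence microscopy was used to score small vesicles or pouches budding from the ER network.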

[37] = Cellular uptake in mitochondria of human U2OS cells at 1 uM after 10 to 40 mins by fluorescence microscopy; assay type: ADME; outline: as §1
U2OS [38] = experiment: Induction of mitochondria fragmentation in human U2OS cells at 1 uM after 10 to 40 mins by fluorescence microscopy; assay type: functional, cell-based; outline: as §1

Structure (SMILES) | Drug uptake [1] | Activity (PC-3 [2]) | IC50 [3] | IC50 [4] | IC50 [5] | IC50 (C2C12 [6]) | IC50 (C2C12 [7]) | IC50 (C2C12 [8]) | IC50 (U2OS [9]) | IC50 (U2OS [10]) | IC50 (U2OS [11]) | IC50 (MCF7 [12]) | IC50 (MCF7 [13]) | IC50 (MCF7 [14]) | IC50 [15] | IC50 [16] | IC50 [17] | IC50 (HT-29) | Activity (Rattus norvegicus [18]) | Activity (PC-3 [19]) | also measured
C/C=C(/C)C(=O)O[C@@H]1C[C@H]2C(=C1C)[C@@H]1OC(=O)[C@@](C)(O)[C@@]1(O)[C@@H](OC(=O)CCOCCOCCOCCOCCn1cc(COc3ccc(C4=C5C=CC=[N+]5[B-](F)(F)n5cccc54)cc3)nn1)C[C@]2(C)OC(C)=O | Not Active | Active | 2.5 µM | 3.1 µM | 4.1 µM | 8 µM | 6.5 µM | 14.3 µM | > 50 µM | 5.4 µM | 9.1 µM | 7.4 µM | 6.3 µM | 6 µM | > 50 µM | 9.9 µM | 6.5 µM | > 50 µM | Active | Active | Activity (LNCaP [20]): Active; Activity (MCF7 [21]): Active; Activity (U2OS [22]): Active; Activity (Rattus norvegicus [23]): Dose-dependent effect; Activity (Rattus norvegicus [24]): Active; Drug uptake [25]: Active; Drug uptake (LNCaP [26]): Active; Drug uptake (HeLa): Active; Drug uptake [27]: Active; Drug uptake (U2OS [28]): Not Active; Drug uptake [29]: Active; Drug uptake (U2OS [30]): Active; Drug uptake (U2OS [31]): Not Active; Drug uptake (U2OS [32]): Active; Drug uptake [33]: Active; Drug uptake [34]: Active; Drug uptake [35]: Active; Activity (U2OS [36]): Active; Drug uptake [37]: Not Active; Activity (U2OS [38]): Active
C/C=C(/C)C(=O)O[C@@H]1C[C@H]2C(=C1C)[C@@H]1OC(=O)[C@@](C)(O)[C@@]1(O)[C@@H](OC(=O)CCCCn1cc(COc3ccc(C4=C5C=CC=[N+]5[B-](F)(F)n5cccc54)cc3)nn1)C[C@]2(C)OC(C)=O | Not Active | Active | 4.2 µM | 4.6 µM | 3.8 µM | > 50 µM | 7.5 µM | 15.1 µM | 25.6 µM | 13.2 µM | 9.1 µM | > 50 µM | 12.8 µM | 10.8 µM | > 50 µM | 43.5 µM | 38.3 µM | > 50 µM | Active | Active | Activity (LNCaP [20]): Active; Activity (MCF7 [21]): Active; Activity (U2OS [22]): Active; Activity (Rattus norvegicus [23]): Dose-dependent effect; Activity (Rattus norvegicus [24]): Active; Drug uptake [25]: Active; Drug uptake (LNCaP [26]): Active; Drug uptake (HeLa): Active; Drug uptake [27]: Active; Drug uptake (U2OS [28]): Not Active; Drug uptake [29]: Active; Drug uptake (U2OS [30]): Active; Drug uptake (U2OS [31]): Not Active; Drug uptake (U2OS [32]): Active; Drug uptake [33]: Active; Drug uptake [34]: Active; Drug uptake [35]: Active; Activity (U2OS [36]): Active; Drug uptake [37]: Not Active; Activity (U2OS [38]): Active
